In ChEMBL document CHEMBL2321713 (Bioorg Med Chem, 2013):

Assays:
Liver microsomes [1] = assay: Drug metabolism in human liver microsomes assessed as C3'-demethylation after 30 mins by LC-UV/MS analysis; format: ADME, Microsome; settings: 0.5 h
Procedure, shortened: (§1)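 Rat or human liver microsomes (20 mg protein/ml suspension) were added to start reactions after test compound (1 mM stock) in 50 mM Tris-Cl pH 7.4 with MgCl2 was pre-incubated 30 min at 37 °C. Incubation ran 30 min at 37 °C, shaken in air. Reactions were quenched with ice-cold dichloromethane plus internal standards. Metabolites were separated on C18 (acetonitrile/water gradient 40→60%) and identified by positive-mode MS.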

Liver microsomes [2] = assay: Drug metabolism in human liver microsomes assessed as C3-demethylation after 30 mins by LC-UV/MS analysis; format: ADME, Microsome; settings: 0.5 h; procedure, shortened: as §1
Homo sapiens [3] = species: Homo sapiens; assay: Selectivity ratio of EC50 for human MT1 receptor to EC50 for human MT2 receptor
Procedure, shortened: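 Ca2+ mobilization (FLIPR) in CHO clonal lines stably co-expressing hMT1 or hMT2 with chimeric Gα16z25. Cells seeded a day before, loaded with 2 µM Fluo-4 in HBSS (pH 7.5) with 2.5 mM probenecid, 1 h, 37 °C. Fluorescence read 3 min after agonist addition, excitation 488 nm. […] Ratio is MT1 EC50/MT2 EC50.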

[4] = target: T1, Melatonin receptor type 1B (Homo sapiens, UniProt P49286); assay: Agonist activity at human MT2 receptor expressed in CHO cells coexpressing Galpha protein 16z25 assessed as increase in calcium mobilization measured for 3 mins by FLIPR assay; format: functional, cell-based
T1 sequence (P49286 whole entry): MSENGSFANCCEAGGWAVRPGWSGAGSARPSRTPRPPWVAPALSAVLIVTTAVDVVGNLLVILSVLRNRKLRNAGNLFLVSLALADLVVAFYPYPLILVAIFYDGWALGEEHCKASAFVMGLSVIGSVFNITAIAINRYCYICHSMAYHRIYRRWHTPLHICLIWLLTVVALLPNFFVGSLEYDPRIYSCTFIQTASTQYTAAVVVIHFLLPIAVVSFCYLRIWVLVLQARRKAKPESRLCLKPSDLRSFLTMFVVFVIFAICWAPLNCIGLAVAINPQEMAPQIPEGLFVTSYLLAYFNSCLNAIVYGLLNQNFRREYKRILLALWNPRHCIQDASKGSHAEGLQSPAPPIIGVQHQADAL
Procedure, shortened: (§2)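 CHO cells stably expressing human MT1 or MT2 with chimeric Gα16z25 were seeded in growth medium the day before. Fluorescence at 488 nm excitation was followed for 3 min after agonist addition.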

[5] = Elimination half life in rat liver microsomes by HPLC/MS analysis; format: ADME, Microsome; settings: read-out: beta t1/2
Procedure, shortened: (§3)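 Rat or human liver microsomal incubations at 37 °C were analysed for percent parent remaining over incubation time. k is the slope of the linear regression of ln(% remaining) versus time, and t1/2 = 0.693/k. In vitro intrinsic clearance was derived from t1/2 and used to predict hepatic clearance.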

[6] = Intrinsic clearance in rat liver microsomes after 30 mins by HPLC/MS analysis; format: ADME, Microsome; settings: read-out: CLH; procedure, shortened: as §3
[7] = target: T2, Melatonin receptor type 1A (Homo sapiens, UniProt P48039); assay: Agonist activity at human MT1 receptor expressed in CHO cells coexpressing Galpha protein 16z25 assessed as increase in calcium mobilization measured for 3 mins by FLIPR assay; format: functional, cell-based; procedure, shortened: as §2
T2 sequence (P48039 whole entry): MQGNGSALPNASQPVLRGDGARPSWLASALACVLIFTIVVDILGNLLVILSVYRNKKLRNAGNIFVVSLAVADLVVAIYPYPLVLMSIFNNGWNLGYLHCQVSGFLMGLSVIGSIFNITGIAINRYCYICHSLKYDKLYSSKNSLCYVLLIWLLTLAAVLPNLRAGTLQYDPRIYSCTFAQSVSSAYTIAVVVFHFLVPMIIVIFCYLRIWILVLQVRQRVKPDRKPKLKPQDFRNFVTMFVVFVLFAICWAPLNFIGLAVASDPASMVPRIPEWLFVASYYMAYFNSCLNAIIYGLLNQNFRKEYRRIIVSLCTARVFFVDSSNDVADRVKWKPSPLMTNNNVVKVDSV

Liver microsomes [8] = assay: Drug metabolism in rat liver microsomes assessed as C3'-demethylation after 30 mins by LC-UV/MS analysis; format: ADME, Microsome; settings: 0.5 h; procedure, shortened: as §1
[9] = target: T1, Melatonin receptor type 1B; assay: Displacement of [3H]melatonin from human MT2 receptor expressed in CHO cells after 60 mins by microbeta scintillation method; format: cell-based
[10] = Intrinsic clearance in human liver microsomes after 30 mins by HPLC/MS analysis; format: ADME, Microsome; settings: read-out: CLH; procedure, shortened: as §3
Liver microsomes [11] = assay: Drug metabolism in human liver microsomes assessed as aromatic ring hydroxylation after 30 mins by LC-UV/MS analysis; format: ADME, Microsome; settings: 0.5 h; procedure, shortened: as §1
Liver microsomes [12] = assay: Drug metabolism in rat liver microsomes assessed as C3-demethylation after 30 mins by LC-UV/MS analysis; format: ADME, Microsome; settings: 0.5 h; procedure, shortened: as §1
Liver microsomes [13] = assay: Drug metabolism in rat liver microsomes assessed as aromatic ring hydroxylation after 30 mins by LC-UV/MS analysis; format: ADME, Microsome; settings: 0.5 h; procedure, shortened: as §1
[14] = target: T2, Melatonin receptor type 1A; assay: Displacement of [3H]melatonin from human MT1 receptor expressed in CHO cells after 60 mins by microbeta scintillation method; format: cell-based
[15] = Elimination half life in human liver microsomes by HPLC/MS analysis; format: ADME, Microsome; settings: read-out: beta t1/2; procedure, shortened: as §3
Homo sapiens [16] = species: Homo sapiens; assay: Selectivity ratio of Ki for human MT1 receptor to Ki for human MT2 receptor
Procedure, shortened: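 Whole-cell competition binding on CHO cells stably expressing hMT1 or hMT2, 1.5×10^5 cells per tube. Incubated 60 min at 4 °C, then filtered through GF/C and counted. Means of duplicate experiments. Ratio is MT1 Ki/MT2 Ki.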

## CCC(=O)NCCCc1cc(OC)ccc1-c1cccc(OC)c1
Liver microsomes [1]
  Drug metabolism: Active
Liver microsomes [2]
  Drug metabolism: Active
Homo sapiens [3]
  Ratio EC50: 14
[4]
  EC50: 0.2 nM
[5]
  half-life: 7.5 min
[6]
  CLint scaled: 333 mL/min/kg
[7]
  EC50: 2.94 nM
Liver microsomes [8]
  Drug metabolism: Active
[9]
  Ki: 0.339 nM
[10]
  CLint scaled: 353 mL/min/kg
Liver microsomes [11]
  Drug metabolism: Active
Liver microsomes [12]
  Drug metabolism: Active
Liver microsomes [13]
  Drug metabolism: Active
[14]
  Ki: 32.7 nM
[15]
  half-life: 5.3 min
Homo sapiens [16]
  Ratio Ki: 96

## CCC(=O)NCCCc1cc(OC)ccc1OCc1cccc(OC)c1
Homo sapiens [3]
  Ratio EC50: 181
[4]
  EC50: 0.05 nM
[5]
  half-life: 9.5 min
[6]
  CLint scaled: 262 mL/min/kg
[7]
  EC50: 9.03 nM
[9]
  Ki: 0.291 nM
[10]
  CLint scaled: 340 mL/min/kg
[14]
  Ki: 121 nM
[15]
  half-life: 5.5 min
Homo sapiens [16]
  Ratio Ki: 417

## CCC(=O)NCCCc1cc(OC)ccc1C#Cc1cccc(OC)c1
Liver microsomes [1]
  Drug metabolism: Active
Liver microsomes [2]
  Drug metabolism: Active
Homo sapiens [3]
  Ratio EC50: 77
[4]
  EC50: 0.11 nM
[5]
  half-life: 21.7 min
[6]
  CLint scaled: 115 mL/min/kg
[7]
  EC50: 8.38 nM
Liver microsomes [8]
  Drug metabolism: Active
[9]
  Ki: 0.073 nM
[10]
  CLint scaled: 102 mL/min/kg
Liver microsomes [11]
  Drug metabolism: Active
Liver microsomes [12]
  Drug metabolism: Active
Liver microsomes [13]
  Drug metabolism: Active
[14]
  Ki: 38.2 nM
[15]
  half-life: 18.3 min
Homo sapiens [16]
  Ratio Ki: 527

## COc1ccc2[nH]cc(CCNC(C)=O)c2c1 [MELATONIN]
[5]
  half-life: 75.3 min
[6]
  CLint scaled: 33.1 mL/min/kg
[10]
  CLint scaled: 25.5 mL/min/kg
[15]
  half-life: 73.2 min

## CCC(=O)NCCCc1cc(OC)ccc1CCc1cccc(OC)c1
Liver microsomes [1]
  Drug metabolism: Active
Liver microsomes [2]
  Drug metabolism: Active
Homo sapiens [3]
  Ratio EC50: 679
[4]
  EC50: 0.024 nM
[5]
  half-life: 8.3 min
[6]
  CLint scaled: 301 mL/min/kg
[7]
  EC50: 16.3 nM
Liver microsomes [8]
  Drug metabolism: Active
[9]
  Ki: 0.55 nM
[10]
  CLint scaled: 367 mL/min/kg
Liver microsomes [11]
  Drug metabolism: Active
Liver microsomes [12]
  Drug metabolism: Active
Liver microsomes [13]
  Drug metabolism: Active
[14]
  Ki: 22.2 nM
[15]
  half-life: 5.1 min
Homo sapiens [16]
  Ratio Ki: 40

## CCC(=O)NCCCc1cc(OC)ccc1Cc1cccc(OC)c1
Liver microsomes [1]
  Drug metabolism: Active
Liver microsomes [2]
  Drug metabolism: Active
Homo sapiens [3]
  Ratio EC50: 171
[4]
  EC50: 0.24 nM
[5]
  half-life: 8.6 min
[6]
  CLint scaled: 290 mL/min/kg
[7]
  EC50: 41.6 nM
Liver microsomes [8]
  Drug metabolism: Active
[9]
  Ki: 3.39 nM
[10]
  CLint scaled: 312 mL/min/kg
Liver microsomes [11]
  Drug metabolism: Active
Liver microsomes [12]
  Drug metabolism: Active
Liver microsomes [13]
  Drug metabolism: Active
[14]
  Ki: 39.5 nM
[15]
  half-life: 6 min
Homo sapiens [16]
  Ratio Ki: 12
